{"source": "paper PMC6150782", "about": "(Journal of molecular neuroscience : MN, 2018)", "key": {"[1]": {"experiment": "Aqueous solubility, shaken flask method", "format": "physicochemical", "in_short": "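Shake-flask method at pH 1.2, 7.4 and 9.2. Dissolved concentration measured by HPLC against a standard curve.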"}, "[2]": {"experiment": "Log P", "format": "physicochemical"}, "[3]": {"experiment": "Mouse plasma pharmacokinetics", "format": "in vivo, CD1 mice"}, "[4]": {"experiment": "Metabolic stability in human liver microsomes", "format": "in vitro ADME", "in_short": "(§1)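 Test compound at 1 μM incubated with human or mouse liver microsomes for up to 60 min. Samples analysed by LTQ-Orbitrap XL mass spectrometry. Single determination per time point. Testosterone at 1 μM served as the metabolically labile control. Run by a contract lab.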"}, "[5]": {"experiment": "Metabolic stability in mouse liver microsomes", "format": "in vitro ADME", "in_short": "as §1"}, "[6]": {"biological_target": "hERG channel (Homo sapiens, UniProt Q12809)", "sequence (Q12809 whole entry)": "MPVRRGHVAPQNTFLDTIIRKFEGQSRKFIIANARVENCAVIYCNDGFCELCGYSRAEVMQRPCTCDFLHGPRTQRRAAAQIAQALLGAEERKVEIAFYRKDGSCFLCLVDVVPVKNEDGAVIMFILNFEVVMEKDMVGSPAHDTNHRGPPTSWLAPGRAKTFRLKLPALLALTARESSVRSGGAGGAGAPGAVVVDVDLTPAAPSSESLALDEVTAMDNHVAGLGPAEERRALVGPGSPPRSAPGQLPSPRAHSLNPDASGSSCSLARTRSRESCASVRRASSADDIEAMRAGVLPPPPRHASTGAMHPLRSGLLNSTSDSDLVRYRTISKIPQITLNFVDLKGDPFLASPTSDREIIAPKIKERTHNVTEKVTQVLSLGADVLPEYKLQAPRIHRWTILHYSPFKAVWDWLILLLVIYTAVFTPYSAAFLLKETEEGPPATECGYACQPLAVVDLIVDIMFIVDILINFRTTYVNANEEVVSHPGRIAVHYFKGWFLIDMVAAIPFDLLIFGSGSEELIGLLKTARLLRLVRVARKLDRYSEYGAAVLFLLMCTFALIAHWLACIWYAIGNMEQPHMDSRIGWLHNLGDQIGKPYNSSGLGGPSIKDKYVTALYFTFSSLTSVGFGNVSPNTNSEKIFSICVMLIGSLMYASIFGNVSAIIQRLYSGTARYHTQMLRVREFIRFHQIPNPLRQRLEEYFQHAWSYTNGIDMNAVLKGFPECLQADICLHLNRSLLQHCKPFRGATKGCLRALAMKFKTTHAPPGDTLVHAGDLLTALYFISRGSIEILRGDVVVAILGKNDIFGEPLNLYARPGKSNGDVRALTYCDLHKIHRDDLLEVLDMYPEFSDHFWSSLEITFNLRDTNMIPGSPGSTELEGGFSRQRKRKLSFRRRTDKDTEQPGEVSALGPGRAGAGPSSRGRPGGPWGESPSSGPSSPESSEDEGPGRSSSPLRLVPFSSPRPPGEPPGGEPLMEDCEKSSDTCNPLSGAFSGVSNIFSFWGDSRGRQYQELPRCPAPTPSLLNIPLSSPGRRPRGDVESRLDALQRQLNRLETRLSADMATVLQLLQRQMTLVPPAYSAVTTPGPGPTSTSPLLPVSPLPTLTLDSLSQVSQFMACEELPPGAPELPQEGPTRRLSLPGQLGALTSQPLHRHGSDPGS", "experiment": "hERG channel binding assay", "conditions": "10 μM; [3H]-dofetilide; HEK-293", "in_short": "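Binding to human recombinant hERG expressed in HEK-293 cells, using 3 nM [3H]-dofetilide. Test compound at 10 μM, 60 min at room temperature. Non-specific binding defined with 25 μM terfenadine. Reported as % inhibition of control specific binding. Run by a contract lab.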"}, "[7]": {"experiment": "Plasma protein binding, equilibrium dialysis, human plasma", "format": "in vitro ADME", "conditions": "1 μM, 5 hours at 37 °C"}, "[8]": {"experiment": "Plasma protein binding, equilibrium dialysis, mouse plasma", "format": "in vitro ADME", "conditions": "1 μM, 5 hours at 37 °C"}, "[9]": {"system": "dissociated rat hippocampal cultures", "format": "cell-based", "in_short": "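Papain-dissociated E18 rat hippocampal cells at 10,000/well in serum-free Neurobasal/B27/GlutaMAX, used at days 12–14 after a medium change. Test compound (DMSO stock diluted in DPBS, ≤0.1% DMSO; 5 concentrations, n=5, two plates) added 5 min before 30 mM ethanol plus 300 μM ammonium acetate, then 5 h at 37 °C. CFDA 15 min at 37 °C, 30 min efflux wash, Triton lysis, Ex490/Em517. EC50 from 4-parameter logistic fit.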"}, "[10]": {"system": "dissociated rat hippocampal cultures", "format": "cell-based", "in_short": "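E18 rat hippocampal cultures at days 12–14 received test compound (5 concentrations, n=5, two plates) 5 min before 30 mM ethanol plus 300 μM ammonium acetate, then 5 h at 37 °C. Medium removed and 50 μM propidium iodide applied for 15 min in the dark at room temperature. Read at Ex536/Em590 minus cell-free blank wells. IC50 from 4-parameter logistic fit.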", "remark": "listed apart in the source"}, "[11]": {"system": "hippocampal cultures", "format": "cell-based, rat"}, "[12]": {"system": "hippocampal cultures", "format": "cell-based, rat", "conditions": "for cell death response at 30 min or 60 min of incubation / time points with significant cell death differences from control: 30 μM cannabidiol, 100 μM KLS-13019, day 18–19 cultures"}, "[13]": {"biological_target": "CB2 (Homo sapiens, UniProt P34972)", "sequence (P34972 whole entry)": "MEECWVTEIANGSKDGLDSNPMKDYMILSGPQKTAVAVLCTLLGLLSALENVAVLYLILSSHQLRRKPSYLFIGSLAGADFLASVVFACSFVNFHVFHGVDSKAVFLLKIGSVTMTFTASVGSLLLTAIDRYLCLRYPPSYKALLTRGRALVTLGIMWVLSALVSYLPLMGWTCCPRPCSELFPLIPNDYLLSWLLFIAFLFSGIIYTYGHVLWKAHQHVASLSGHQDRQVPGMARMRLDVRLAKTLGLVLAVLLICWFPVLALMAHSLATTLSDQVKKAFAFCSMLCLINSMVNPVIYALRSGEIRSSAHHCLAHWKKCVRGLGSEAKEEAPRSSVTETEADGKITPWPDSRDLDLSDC", "experiment": "CB2 binding", "conditions": "10 μM; 0.8 nM radioligand; human recombinant CHO cells"}, "[14]": {"system": "hippocampal cultures", "experiment": "Effect of CB2 antagonist AM 630 on neuroprotection from ethanol, CFDA assay", "format": "cell-based, rat", "conditions": "AM 630 0.1 to 100 nM; 30 mM ethanol; 10 μM CBD or 100 nM KLS-13019"}, "[15]": {"biological_target": "T1, 5HT1a (Homo sapiens, UniProt P08908)", "T1 sequence (P08908 1-422)": "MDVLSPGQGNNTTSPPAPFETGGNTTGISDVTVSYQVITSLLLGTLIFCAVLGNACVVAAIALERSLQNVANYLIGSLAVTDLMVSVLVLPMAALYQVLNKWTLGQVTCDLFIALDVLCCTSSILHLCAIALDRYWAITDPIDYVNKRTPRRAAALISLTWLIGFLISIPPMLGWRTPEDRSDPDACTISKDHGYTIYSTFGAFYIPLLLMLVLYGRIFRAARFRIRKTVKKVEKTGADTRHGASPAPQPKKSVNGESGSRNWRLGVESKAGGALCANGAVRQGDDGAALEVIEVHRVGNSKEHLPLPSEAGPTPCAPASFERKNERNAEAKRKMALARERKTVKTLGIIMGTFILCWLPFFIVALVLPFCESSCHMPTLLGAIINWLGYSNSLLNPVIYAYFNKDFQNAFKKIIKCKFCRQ", "experiment": "5HT1a agonist binding", "conditions": "10 μM; data not shown"}, "[16]": {"biological_target": "TRPV1 (Homo sapiens, UniProt Q8NER1)", "sequence (Q8NER1 whole entry, species assumed)": "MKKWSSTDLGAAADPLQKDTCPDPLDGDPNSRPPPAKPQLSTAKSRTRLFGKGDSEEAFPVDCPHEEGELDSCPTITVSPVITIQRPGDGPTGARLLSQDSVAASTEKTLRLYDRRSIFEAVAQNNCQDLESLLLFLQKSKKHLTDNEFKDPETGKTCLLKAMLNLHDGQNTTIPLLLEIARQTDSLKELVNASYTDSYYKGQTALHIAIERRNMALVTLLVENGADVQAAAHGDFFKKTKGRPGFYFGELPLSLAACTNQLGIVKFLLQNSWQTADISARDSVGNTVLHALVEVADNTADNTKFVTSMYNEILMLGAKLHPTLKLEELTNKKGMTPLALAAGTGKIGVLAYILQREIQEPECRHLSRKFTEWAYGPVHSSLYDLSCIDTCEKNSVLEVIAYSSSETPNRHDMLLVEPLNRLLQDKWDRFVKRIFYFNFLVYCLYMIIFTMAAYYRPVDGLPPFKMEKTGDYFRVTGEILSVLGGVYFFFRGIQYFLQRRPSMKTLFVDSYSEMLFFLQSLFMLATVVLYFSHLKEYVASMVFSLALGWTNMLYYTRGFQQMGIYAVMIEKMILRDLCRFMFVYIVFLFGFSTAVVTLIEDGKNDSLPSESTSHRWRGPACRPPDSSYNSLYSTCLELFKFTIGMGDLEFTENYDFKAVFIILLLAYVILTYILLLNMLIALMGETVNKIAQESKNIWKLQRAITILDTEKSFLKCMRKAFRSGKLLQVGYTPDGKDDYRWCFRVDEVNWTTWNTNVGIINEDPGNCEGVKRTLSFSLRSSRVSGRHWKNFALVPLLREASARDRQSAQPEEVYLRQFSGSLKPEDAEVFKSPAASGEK", "experiment": "TRPV1 receptor binding screen", "conditions": "10 μM; data not shown"}, "[17]": {"biological_target": "T2, PPARγ (Homo sapiens, UniProt P37231)", "T2 sequence (P37231 1-505)": "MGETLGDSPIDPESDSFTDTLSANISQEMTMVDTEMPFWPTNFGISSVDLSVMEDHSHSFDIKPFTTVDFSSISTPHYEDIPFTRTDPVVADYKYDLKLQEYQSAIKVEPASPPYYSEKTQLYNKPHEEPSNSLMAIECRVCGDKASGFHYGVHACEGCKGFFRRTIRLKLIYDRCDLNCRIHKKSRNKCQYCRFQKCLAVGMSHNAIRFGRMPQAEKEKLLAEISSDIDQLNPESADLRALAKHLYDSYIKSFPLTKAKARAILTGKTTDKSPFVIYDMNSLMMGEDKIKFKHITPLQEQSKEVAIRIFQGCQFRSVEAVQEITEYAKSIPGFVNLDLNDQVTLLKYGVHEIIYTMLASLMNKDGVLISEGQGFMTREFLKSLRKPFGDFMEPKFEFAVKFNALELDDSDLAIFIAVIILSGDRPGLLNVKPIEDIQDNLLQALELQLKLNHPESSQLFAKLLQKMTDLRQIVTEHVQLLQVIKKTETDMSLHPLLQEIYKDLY", "experiment": "PPARγ agonist binding", "conditions": "10 μM; data not shown"}, "[18]": {"experiment": "Anticonvulsant activity in animal models", "conditions": "in vivo"}, "[19]": {"conditions": "CD1 mice, plasma, 10 mg/kg p.o."}, "[20]": {"conditions": "combined ethanol + ammonium acetate"}, "[21]": {"conditions": "compound alone in Captisol, 5 hours, day 14 cultures"}, "[22]": {"conditions": "male, CD1, mouse, plasma, po, 10 mg/kg"}}, "data": [{"smiles": "C=C(C)[C@@H]1CCC(C)=C[C@H]1c1c(O)cc(CC2CN(C(C)=O)C2)cc1O", "note": "[KLS-13019]", "values": [{"measurement": "Aqueous solubility", "setting": "[1]", "value": 87, "unit": "µM"}, {"measurement": "fold increase in aqueous solubility in comparison to CBD", "setting": "[1]", "value": "> five"}, {"measurement": "Log P", "setting": "[2]", "value": 3.42}, {"measurement": "CL IV 2 mg/kg", "setting": "[3]; CD1 mice, IV 2 mg/kg", "value": 76.7, "unit": "mL/min/kg"}, {"measurement": "Vss IV 2 mg/kg", "setting": "[3]; CD1 mice, IV 2 mg/kg", "value": 3.2, "unit": "L/kg"}, {"measurement": "AUC p.o.", "setting": "[3]; [19]", "value": 617, "unit": "ng·h/mL"}, {"measurement": "Cmax at 10 mg/kg p.o.", "setting": "[3]; [19]", "value": 1080, "unit": "ng/mL"}, {"measurement": "Tmax p.o.", "setting": "[3]; [19]", "value": 15, "unit": "min"}, {"measurement": "F% (oral bioavailability)", "setting": "[3]; CD1 mice, oral 10 mg/kg, IV 2 mg/kg", "value": 67, "unit": "%"}, {"measurement": "fold increase in F% in comparison to CBD", "setting": "[3]; mice", "value": "> 8", "unit": "fold"}, {"measurement": "fold increase in AUC compared to CBD", "setting": "[3]; mice, 10 mg/kg p.o.", "value": 2.3, "unit": "fold"}, {"measurement": "clearance (CL), i.v. arm", "setting": "[3]; mice, i.v. 2 mg/kg", "value": 4.6, "unit": "mL/min/kg"}, {"measurement": "increase in T 1/2 in comparison to CBD", "setting": "[3]; mice, p.o.", "value": "more than 50%"}, {"measurement": "Microsomal stability Human T 1/2", "setting": "[4]; human liver microsomes, 1 μM", "value": 5.69, "unit": "min"}, {"measurement": "Microsomal stability Mouse T 1/2", "setting": "[5]; mouse liver microsomes, 1 μM", "value": 5.67, "unit": "min"}, {"measurement": "hERG Potassium channel % Inhibition of specific binding", "setting": "[6]", "value": 12, "unit": "%"}, {"measurement": "Plasma protein binding Human % bound", "setting": "[7]", "value": 99.2, "unit": "%"}, {"measurement": "Plasma protein binding Mouse % bound", "setting": "[8]", "value": 99.2, "unit": "%"}, {"measurement": "efficacy of neuroprotection back to control levels (CFDA)", "setting": "[9]; [20]", "value": "full efficacy"}, {"measurement": "fold increase in neuroprotective potency vs CBD (relative EC50s, CFDA)", "setting": "[9]; [20]", "value": 31, "unit": "fold"}, {"measurement": "EC50", "setting": "[9]; read-out: EC50 for CFDA (neuroprotection), 30 mM Ethanol + 300 μM Ammonium Acetate, 5 hours, days 12–14", "value": "127 ± 27", "unit": "nM"}, {"measurement": "efficacy of neuroprotection back to control levels (PI)", "setting": "[10]; [20]", "value": "full efficacy"}, {"measurement": "fold increase in neuroprotective potency vs CBD (relative IC50s, PI)", "setting": "[10]; [20]", "value": 15, "unit": "fold"}, {"measurement": "IC50", "setting": "[10]; read-out: IC50 for PI (neuroprotection), 30 mM Ethanol + 300 μM Ammonium Acetate, 5 hours, days 12–14", "value": 203, "unit": "nM"}, {"measurement": "TC50, neuronal viability assay", "setting": "[11]; [21]", "value": 81000, "unit": "nM"}, {"measurement": "maximal toxicity, % of control values", "setting": "[11]; day 14 cultures, 5 hours", "value": "73 ± 3 % of control"}, {"measurement": "maximal achieved toxicity, % of control, neuronal viability assay", "setting": "[11]; day 19 cultures, time course at 30 μM cannabidiol, 100 μM KLS-13019", "value": "62 ± 3 % of control"}, {"measurement": "fold increase in TC50 relative to CBD", "setting": "[11]; viability and cell death assays", "value": 5, "unit": "fold"}, {"measurement": "cell death response at 30 min or 60 min of incubation", "setting": "[12]", "value": "no significant changes from controls"}, {"measurement": "time points with significant cell death differences from control", "setting": "[12]", "value": "≥ 3", "unit": "h"}, {"measurement": "TC50, cell death assay", "setting": "[12]; [21]", "value": "~100000", "unit": "nM"}, {"measurement": "displacement of 3H-WIN-55212-2 radioactivity at CB2", "setting": "[13]", "value": 55, "unit": "%"}, {"measurement": "effect of CB2 antagonist AM 630 on compound-mediated neuroprotection", "setting": "[14]", "value": "had no effect"}, {"measurement": "receptor binding to 5HT-1a agonist site", "setting": "[15]", "value": "no detectable interactions"}, {"measurement": "receptor binding TRPV1 (agonist)", "setting": "[16]", "value": "no detectable interactions"}, {"measurement": "receptor binding TRPV1 (antagonist)", "setting": "[16]", "value": "no detectable interactions"}, {"measurement": "receptor binding PPARγ (agonist)", "setting": "[17]", "value": "no detectable interactions"}, {"measurement": "anticonvulsant activity in animal models", "setting": "[18]", "value": "lack of anticonvulsant activity"}]}, {"smiles": "C=C(C)[C@@H]1CCC(C)=C[C@H]1c1c(O)cc(CCCCC)cc1O", "note": "[Cannabidiol, reference compound]", "values": [{"measurement": "solubility", "setting": "[1]; aqueous medium", "value": 17, "unit": "µM"}, {"measurement": "CL IV 2 mg/kg", "setting": "[3]; CD1 mice, IV 2 mg/kg", "value": 120, "unit": "mL/min/kg"}, {"measurement": "T 1/2 p.o.", "setting": "[3]; CD1 mice, plasma, 10 mg/kg p.o., 10 mg/kg", "value": 207, "unit": "min"}, {"measurement": "Vd", "setting": "[3]; male, CD1, mouse, plasma, iv, 2 mg/kg", "value": 7.5, "unit": "L/kg"}, {"measurement": "bioavailability", "setting": "[3]; male, CD1, mouse, plasma, oral, 10 mg/kg", "value": 8, "unit": "%"}, {"measurement": "AUC", "setting": "[3]; [22]", "value": 268, "unit": "ng·h/mL"}, {"measurement": "Cmax", "setting": "[3]; [22]", "value": 51, "unit": "ng/mL"}, {"measurement": "half-life at 1 μM", "setting": "[4]; human, liver microsomes", "value": 3.75, "unit": "min"}, {"measurement": "half-life at 1 μM", "setting": "[5]; mouse, liver microsomes", "value": "< 5", "unit": "min"}, {"measurement": "hERG Potassium channel % Inhibition of specific binding", "setting": "[6]", "value": 73, "unit": "%"}, {"measurement": "efficacy of neuroprotection back to control levels (CFDA)", "setting": "[9]; [20]", "value": "full efficacy"}, {"measurement": "concentration required for full efficacy against oxidative stress toxicity", "setting": "[9]; hippocampal cultures", "value": 10, "unit": "µM"}, {"measurement": "efficacy of neuroprotection back to control levels (PI)", "setting": "[10]; [20]", "value": "full efficacy"}, {"measurement": "cell death response at 30 min or 60 min of incubation", "setting": "[12]", "value": "no significant changes from controls"}, {"measurement": "time points with significant cell death differences from control", "setting": "[12]", "value": "≥ 3", "unit": "h"}, {"measurement": "effect of CB2 antagonist AM 630 on compound-mediated neuroprotection", "setting": "[14]", "value": "significantly attenuated"}]}, {"smiles": "O=C1CSC(c2ccccc2Cl)c2cc(Cl)ccc2N1", "note": "(stereo not shown) [CGP-37157, 7-Chloro-5-(2-chlorophenyl)-1,5-dihydro-4,1-benzothiazepin-2(3H)-one, reference compound]", "values": [{"measurement": "concentration with significant increase in propidium iodide fluorescence", "setting": "[12]; 5 hours, day 14 cultures", "value": 100, "unit": "µM"}]}]}
